Data from ChEMBL document CHEMBL2177000, “Pharmacokinetic optimization of class-selective histone deacetylase inhibitors and identification of associated candidate predictive biomarkers of hepatocellular carcinoma tumor response” (J Med Chem, 2012).

Assays:
[1] = Clearance in mouse liver microsomes at 1 uM incubated for 10 mins by LC-MS/MS method; assay type: ADME, Microsome
Summary of the method: (§1)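 Liver microsomes (human or mouse, 0.5 mg/mL) in 100 mM potassium phosphate pH 7.4 with 1 μM compound, prewarmed 10 min at 37 °C, started with NADPH (10 mM); stopped at 0, 3, 6, 9, 15, 30 min with ice-cold methanol containing tolbutamide internal standard; LC-MS/MS. Hepatic clearance (mL/min/kg) calculated from intrinsic clearance.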

[2] = Clearance in human liver microsomes at 1 uM incubated for 10 mins by LC-MS/MS method; assay type: ADME, Microsome; summary of the method: as §1
[3] = target: Histone deacetylase (Homo sapiens) (UniProt Q13547+O15379+Q9UBN7+Q92769+Q9UQL6+Q8WUI4+Q9BY41+Q96DB2+P56524+Q9UKV0+Q969S8); test: Inhibition of Class 1 histone deacetylase in human HeLa cells assessed as induction in p21 protein expression at 3 uM incubated for 16 hrs by luciferase reporter gene assay relative to HDAC inhibitor entinostat; assay type: cell-based; design: scale not given: the % may be the effect or the level left

Row | SMILES | CLhep predicted at 1 µM [1] [mL/min/kg] | CLhep predicted at 1 µM [2] [mL/min/kg] | Activity [3] [%]
1 | CN1C[C@H](C(=O)Nc2ccccn2)[C@@H](c2ccc(/C=C/C(=O)Nc3ccccc3N)cc2)C1 (racemic) | 40 | 8 | 140
2 | CN1C[C@H](C(=O)NC2CCCC2)[C@@H](c2ccc(/C=C/C(=O)Nc3ccccc3N)cc2)C1 (racemic) | 61 | 9 | 180
3 | CN1C[C@H](C(=O)Nc2cccnc2)[C@@H](c2ccc(/C=C/C(=O)Nc3ccccc3N)cc2)C1 (racemic) | 41 | 10 | 80
4 | CN1C[C@H](C(=O)Nc2ccc(Cl)cc2)[C@@H](c2ccc(/C=C/C(=O)Nc3ccccc3N)nc2)C1 (racemic) | 38 | 12 | > 300
5 | CN1C[C@H](C(=O)Nc2ccc(Cl)c(Cl)c2)[C@@H](c2ccc(/C=C/C(=O)Nc3ccccc3N)cc2)C1 (racemic) | 36 | 14 | 160
6 | CN1C[C@H](C(=O)NC2CC2)[C@@H](c2ccc(/C=C/C(=O)Nc3ccccc3N)cc2)C1 (racemic) | 7 | 10 | 80
7 | CN1C[C@H](C(=O)Nc2ccc(Cl)cc2)[C@@H](c2ccc(/C=C/C(=O)Nc3ccccc3N)cc2)C1 (racemic) | – | – | 240
8 | COc1ccc(NC(=O)[C@H]2CN(C)C[C@@H]2c2ccc(/C=C/C(=O)Nc3ccccc3N)cc2)cc1 (racemic) | 54 | 14 | 170
9 | COc1cccc(NC(=O)[C@H]2CN(C)C[C@@H]2c2ccc(/C=C/C(=O)Nc3ccccc3N)cc2)c1 (racemic) | 65 | 14 | 170
10 | CN1C[C@H](C(=O)Nc2ccc(C#N)cc2)[C@@H](c2ccc(/C=C/C(=O)Nc3ccccc3N)cc2)C1 (racemic) | 35 | 1 | 80
11 | CN1C[C@H](C(=O)Nc2ccc(C(F)(F)F)cc2)[C@@H](c2ccc(/C=C/C(=O)Nc3ccccc3N)cc2)C1 (racemic) | 23 | 6 | 10
12 | Nc1ccccc1NC(=O)/C=C/c1ccc([C@H]2CN(CC(F)(F)F)C[C@@H]2C(=O)Nc2ccc(Cl)cc2)cc1 (racemic) | 35 | 15 | 100
13 | Cc1ccc(NC(=O)[C@H]2CN(C)C[C@@H]2c2ccc(/C=C/C(=O)Nc3ccccc3N)cc2)cn1 (racemic) | 57 | 8 | 130
14 | CCNC(=O)N1C[C@H](C(=O)Nc2ccc(Cl)cc2)[C@@H](c2ccc(/C=C/C(=O)Nc3ccccc3N)cc2)C1 (racemic) | 25 | 9 | 40
15 | CN1C[C@H](C(=O)Nc2cccc(Cl)c2)[C@@H](c2ccc(/C=C/C(=O)Nc3ccccc3N)cc2)C1 (racemic) | 58 | 7 | 230
16 | CN1C[C@H](C(=O)Nc2ccccc2F)[C@@H](c2ccc(/C=C/C(=O)Nc3ccccc3N)cc2)C1 (racemic) | 67 | 10 | 170
17 | Nc1ccccc1NC(=O)/C=C/c1ccc([C@H]2CN(c3ncccn3)C[C@@H]2C(=O)Nc2ccc(Cl)cc2)cc1 (racemic) | 44 | 11 | 120
18 | CN1C[C@H](C(=O)Nc2ccc(F)cc2F)[C@@H](c2ccc(/C=C/C(=O)Nc3ccccc3N)cc2)C1 (racemic) | 27 | 12 | 180
19 | CN1C[C@H](C(=O)Nc2ccc(F)c(Br)c2)[C@@H](c2ccc(/C=C/C(=O)Nc3ccccc3N)cc2)C1 (racemic) | 43 | 15 | 200
20 | CN1C[C@H](C(=O)Nc2ccc(Br)cc2)[C@@H](c2ccc(/C=C/C(=O)Nc3ccccc3N)cc2)C1 (racemic) | 16 | 3 | 40
21 | CC(C)c1ccc(NC(=O)[C@H]2CN(C)C[C@@H]2c2ccc(/C=C/C(=O)Nc3ccccc3N)cc2)cc1 (racemic) | 54 | 10 | 70
22 | CCN1C[C@H](C(=O)Nc2ccc(Cl)cc2)[C@@H](c2ccc(/C=C/C(=O)Nc3ccccc3N)cc2)C1 (racemic) | 35 | 12 | 170

Row | SMILES | CLhep predicted at 1 µM [1] [mL/min/kg] | CLhep predicted at 1 µM [2] [mL/min/kg] | Activity [3] [%]
23 | CN1C[C@H](C(=O)Nc2ccncc2)[C@@H](c2ccc(/C=C/C(=O)Nc3ccccc3N)cc2)C1 (racemic) | – | – | 50
24 | CN1C[C@H](C(=O)Nc2ccc(Cl)cn2)[C@@H](c2ccc(/C=C/C(=O)Nc3ccccc3N)cc2)C1 (racemic) | 31 | 13 | 150
25 | Nc1ccccc1NC(=O)/C=C/c1ccc([C@H]2CN(Cc3ccccc3)C[C@@H]2C(=O)Nc2ccc(Cl)cc2)cc1 (racemic) | 81 | 3 | 70
26 | CN1C[C@H](C(=O)Nc2ccc(F)c(Cl)c2)[C@@H](c2ccc(/C=C/C(=O)Nc3ccccc3N)cc2)C1 (racemic) | 34 | 15 | 180
27 | Nc1ccccc1NC(=O)/C=C/c1ccc([C@H]2CN(CCF)C[C@@H]2C(=O)Nc2ccc(Cl)cc2)cc1 (racemic) | 51 | 17 | 180
28 | CCN(CC)C(=O)N1C[C@H](C(=O)Nc2ccc(Cl)cc2)[C@@H](c2ccc(/C=C/C(=O)Nc3ccccc3N)cc2)C1 (racemic) | 83 | 19 | 90
29 | CN1C[C@H](C(=O)Nc2cccc(F)c2)[C@@H](c2ccc(/C=C/C(=O)Nc3ccccc3N)cc2)C1 (racemic) | 56 | 6 | 190
30 | CN1C[C@H](C(=O)Nc2ccc(Cl)cc2)[C@@H](c2cnc(/C=C/C(=O)Nc3ccccc3N)cn2)C1 (racemic) | 25 | 11 | > 300
31 | CC(C)NC(=O)[C@H]1CN(C)C[C@@H]1c1ccc(/C=C/C(=O)Nc2ccccc2N)cc1 (racemic) | 12 | 8 | 70
32 | CN1C[C@H](C(=O)Nc2ccccc2)[C@@H](c2ccc(/C=C/C(=O)Nc3ccccc3N)cc2)C1 (racemic) | 67 | 7 | 270
33 | Cc1cccc(NC(=O)[C@H]2CN(C)C[C@@H]2c2ccc(/C=C/C(=O)Nc3ccccc3N)cc2)c1 (racemic) | 74 | 14 | 350
34 | Cc1cc(NC(=O)[C@H]2CN(C)C[C@@H]2c2ccc(/C=C/C(=O)Nc3ccccc3N)cc2)ccc1F (racemic) | 62 | 15 | 200
35 | Nc1ccccc1NC(=O)/C=C/c1ccc([C@H]2CN(C3COC3)C[C@@H]2C(=O)Nc2ccc(Cl)cc2)cc1 (racemic) | 42 | 13 | 90
36 | Cc1ccc(NC(=O)[C@H]2CN(C)C[C@@H]2c2ccc(/C=C/C(=O)Nc3ccccc3N)cc2)cc1 (racemic) | 62 | 15 | 260
37 | CN1C[C@H](C(=O)N2CCCCC2)[C@@H](c2ccc(/C=C/C(=O)Nc3ccccc3N)cc2)C1 (racemic) | 42 | 9 | 10
38 | CN1C[C@H](C(=O)Nc2ccc(Cl)cc2F)[C@@H](c2ccc(/C=C/C(=O)Nc3ccccc3N)cc2)C1 (racemic) | 43 | 11 | 200
39 | Nc1ccccc1NC(=O)/C=C/c1ccc([C@H]2CN(CC(F)F)C[C@@H]2C(=O)Nc2ccc(Cl)cc2)cc1 (racemic) | 49 | 16 | 90
40 | CN1C[C@H](C(=O)Nc2ccc(C3CC3)cc2)[C@@H](c2ccc(/C=C/C(=O)Nc3ccccc3N)cc2)C1 (racemic) | 60 | 12 | 60
41 | N#CCN1C[C@H](C(=O)Nc2ccc(Cl)cc2)[C@@H](c2ccc(/C=C/C(=O)Nc3ccccc3N)cc2)C1 (racemic) | 51 | 17 | 190
42 | COCCN1C[C@H](C(=O)Nc2ccc(Cl)cc2)[C@@H](c2ccc(/C=C/C(=O)Nc3ccccc3N)cc2)C1 (racemic) | 72 | 6 | 250
43 | Cc1cc(NC(=O)[C@H]2CN(C)C[C@@H]2c2ccc(/C=C/C(=O)Nc3ccccc3N)cc2)ccc1Cl (racemic) | 65 | 15 | 210
